This is an account of results in ChEMBL document CHEMBL1139405, “N-Propynyl analogs of beta-phenylethylidenehydrazines: synthesis and evaluation of effects on glycine, GABA, and monoamine oxidase” (Bioorg Med Chem, 2008).

As usually defined, the inhibition is the change of the read-out against control, counted positive when it falls. A lower inhibition goes with a weak effect. As usually defined, the inhibition in vivo is the share of the control response that was lost under treatment.

Data set [1] deals with 4-aminobutyrate aminotransferase, mitochondrial (Homo sapiens) (UniProt P80404). The data set is described as follows: Inhibition of GABA-transaminase at 10 uM. In a few lines: (§1)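 In vitro screen: GABASE incubated with compound in incubation buffer, with GABA-T activity read by a modified colorimetric method.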
Data set [2] shares this target. The data set is described as follows: Inhibition of GABA-transaminase at 100 uM. The essentials:
as §1

The target of data set [3] is T1, Amine oxidase [flavin-containing] A (Rattus norvegicus, UniProt P21396).
T1 sequence (P21396 whole entry): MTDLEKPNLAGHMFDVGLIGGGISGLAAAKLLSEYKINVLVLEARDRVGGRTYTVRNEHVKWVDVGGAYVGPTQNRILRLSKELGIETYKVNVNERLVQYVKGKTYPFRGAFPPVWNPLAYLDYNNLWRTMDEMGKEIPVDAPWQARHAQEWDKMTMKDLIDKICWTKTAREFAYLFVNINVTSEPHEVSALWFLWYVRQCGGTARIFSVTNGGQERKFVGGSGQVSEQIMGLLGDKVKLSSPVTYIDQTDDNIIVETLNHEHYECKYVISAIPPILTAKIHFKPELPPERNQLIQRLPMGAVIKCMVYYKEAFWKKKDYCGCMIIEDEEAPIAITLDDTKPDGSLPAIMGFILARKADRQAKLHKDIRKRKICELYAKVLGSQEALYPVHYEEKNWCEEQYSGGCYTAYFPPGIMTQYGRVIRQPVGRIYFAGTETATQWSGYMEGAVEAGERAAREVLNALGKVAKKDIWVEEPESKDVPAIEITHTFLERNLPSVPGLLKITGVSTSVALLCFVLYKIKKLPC
The data set is described as follows: Inhibition of rat brain monoamine oxidase A.

The subject of data set [4] is Rattus norvegicus. The data set is described as follows: Ex vivo inhibition of GABA-transaminase in Sprague-Dawley rat whole brain at 30 mg/kg, ip after 3 hrs relative to control. It counts as functional. The following applies: route intraperitoneal. The essentials:
(§2)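 Male Sprague–Dawley rats (~300 g) dosed i.p. in corn oil, killed 3, 6 or 12 h later; whole-brain homogenate (5 volumes ice-cold water). GABA-T measured radiochemically: homogenate incubated with radiolabeled GABA in buffer containing pyridoxal phosphate, products isolated with tri-n-octylamine liquid anion exchanger, scintillation counting. Activity as % of vehicle control; N = 4–5 per group.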

The subject of data set [5] is Rattus norvegicus. The data set is described as follows: Ex vivo inhibition of GABA-transaminase in Sprague-Dawley rat whole brain at 30 mg/kg, ip after 12 hrs relative to control. It counts as functional. The note with it: route intraperitoneal. In a few lines: as §2
The subject of data set [6] is Rattus norvegicus. The data set is described as follows: Ex vivo inhibition of monoamine oxidase A in Sprague-Dawley rat whole brain at 30 mg/kg, ip. It is filed as functional. Set-up: dose 30 mg/kg. The essentials:
(§3)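 Male Sprague–Dawley rats (~300 g) dosed i.p. in corn oil, killed at 3, 6 or 12 h; whole-brain water homogenate diluted in 0.2 M potassium phosphate pH 7.4. Activity as % of vehicle control; N = 3–6 per group.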

Data set [7] concerns Rattus norvegicus. The data set is described as follows: Ex vivo increase in brain GABA level in Sprague-Dawley rat whole brain at 30 mg/kg, ip after 3 hrs relative to control. It counts as functional. The following applies: route intraperitoneal. The essentials: (§4)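 Male Sprague–Dawley rats (~300 g) given drug i.p. in corn oil vehicle, killed by decapitation at 3, 6 or 12 h; brains flash-frozen, homogenized in 5 volumes ice-cold water. Homogenate deproteinized in ice-cold methanol, centrifuged, OPA/isobutyryl-L-cysteine derivatized; HPLC with fluorescence detection, C18 column at 30 °C. Expressed as % of vehicle control; N = 3–5 per group.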

Data set [8] relates to Rattus norvegicus. The data set is described as follows: Ex vivo inhibition of GABA-transaminase in Sprague-Dawley rat whole brain at 30 mg/kg, ip after 6 hrs relative to control. It is filed as functional. The note with it: route intraperitoneal. The essentials: as §2
Data set [9] concerns Rattus norvegicus. The data set is described as follows: Ex vivo inhibition of monoamine oxidase B in Sprague-Dawley rat whole brain at 30 mg/kg, ip. It is filed as functional. Further details: dose 30 mg/kg. In a few lines:
as §3

The subject of data set [10] is Rattus norvegicus. The data set is described as follows: Ex vivo increase in brain alanine level in Sprague-Dawley rat whole brain at 30 mg/kg, ip after 3 hrs relative to control. It counts as functional. The following applies: route intraperitoneal. The essentials:
as §4

The test system of data set [11] is Rattus norvegicus. The data set is described as follows: Ex vivo increase in brain glycine level in Sprague-Dawley rat whole brain at 38.5 mg/kg, ip after 3 hrs relative to control. It counts as functional. Set-up: dose 38.5 mg/kg. In a few lines:
(§5)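 Male rats (~300 g) dosed i.p. in corn oil vehicle, killed by decapitation 3, 6 or 12 h later. Whole brains were flash-frozen, homogenized in 5 volumes ice-cold water, extracted with ice-cold methanol and centrifuged. Amino acids were derivatized with OPA/isobutyryl-L-cysteine and measured by HPLC-fluorescence on a C18 column at 30 °C. Values are % of vehicle control, N = 3–5 per group.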

The test system of data set [12] is Rattus norvegicus. The data set is described as follows: Ex vivo increase in brain glycine level in Sprague-Dawley rat whole brain at 38.5 mg/kg, ip after 6 hrs relative to control. It counts as functional. The note with it: route intraperitoneal. The essentials:
as §5

Molecules are shown by their SMILES. Active and inactive are the calls of the source. The calls are words filed in the database; no cut-off is given here.

Sequence of 4-aminobutyrate aminotransferase, mitochondrial (Homo sapiens) (P80404 whole entry): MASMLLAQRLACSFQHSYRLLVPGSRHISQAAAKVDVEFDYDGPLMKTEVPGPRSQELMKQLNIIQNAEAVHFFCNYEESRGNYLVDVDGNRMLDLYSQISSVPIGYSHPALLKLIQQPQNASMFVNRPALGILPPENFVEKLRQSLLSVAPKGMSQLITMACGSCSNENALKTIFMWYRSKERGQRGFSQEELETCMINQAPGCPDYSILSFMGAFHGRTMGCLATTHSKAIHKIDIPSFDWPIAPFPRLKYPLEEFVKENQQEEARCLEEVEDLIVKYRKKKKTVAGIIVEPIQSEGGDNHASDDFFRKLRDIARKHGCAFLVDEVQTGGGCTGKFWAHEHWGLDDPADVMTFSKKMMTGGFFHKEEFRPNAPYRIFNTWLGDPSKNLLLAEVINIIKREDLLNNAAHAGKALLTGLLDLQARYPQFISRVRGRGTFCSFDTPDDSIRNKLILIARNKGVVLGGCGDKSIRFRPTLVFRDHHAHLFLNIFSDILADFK

With `C#CCN(CC#C)/N=C/Cc1ccccc1C(F)(F)F`, the outcome in [1] and in data set [2] was inactive.

Consider `C#CCN/N=C/Cc1ccccc1F`, for which the outcome in [1] and in data set [2] was inactive.

As for `C#CCN(CC#C)/N=C/Cc1ccc(C(F)(F)F)cc1`, the outcome in data set [1] and in data set [2] was inactive.

For `C#CCN(CC#C)/N=C/Cc1cccc(C)c1`, the outcome in data set [1] and in data set [2] was inactive.

As to `C#CCN/N=C/Cc1cccc(F)c1`, the result in data set [1] and in data set [2] was inactive.

Regarding `C#CCN(CC#C)/N=C/Cc1ccccc1F`, the outcome in data set [1] and in [2] was inactive.

As to `C#CCN/N=C/Cc1ccc(C(F)(F)F)cc1`, the outcome in data set [1] and in data set [2] was inactive.

Turning to `C#CCN/N=C/Cc1ccc(Cl)cc1`, the outcome in data set [1] and in data set [2] was inactive.

With `C#CCN(CC#C)/N=C/Cc1cccc(Cl)c1`, the outcome in [1] and in data set [2] was inactive.

With `C#CCN(CC#C)/N=C/Cc1ccc(OC)cc1`, the outcome in data set [1] and in data set [2] was inactive.

As for `C#CCN/N=C/Cc1ccc(OC)cc1`, the outcome in data set [1] and in data set [2] was inactive.

Regarding `C#CCN(CC#C)/N=C/Cc1ccccc1Cl`, the outcome in data set [1] and in data set [2] was inactive.

For `C#CCN(CC#C)/N=C/Cc1ccc(Cl)cc1`, the result in data set [1] and in [2] was inactive.

Consider `C#CCN/N=C/Cc1cccc(OC)c1`, for which the outcome in data set [1] and in [2] was inactive.

On to `NNCCc1ccccc1` [PHENELZINE], for which the inhibition (INH) in data set [3] was more than 95%.

For the molecule `C#CCN/N=C/Cc1cccc(C(F)(F)F)c1`, the outcome in data set [1] and in data set [2] was inactive.

For the molecule `C#CCN(CC#C)/N=C/Cc1ccccc1C`, the result in [1] and in [2] was inactive.

`C#CCN/N=C/Cc1ccccc1C(F)(F)F`: the outcome in data set [1] and in [2] was inactive.

`N/N=C\Cc1ccccc1` displayed an inhibition in data set [1] of 10%. The values for the inhibition in vivo at 30 mg/kg in the data set on Rattus norvegicus [4], in the data set with Rattus norvegicus [5] and with Rattus norvegicus [8] were 66%, 70% and 66%, respectively. In addition, the result in the data set on Rattus norvegicus [6] and with Rattus norvegicus [9] was inactive. Moreover, the Activity in the data set on Rattus norvegicus [7] is given as 418%; in the data set with Rattus norvegicus [10], 489%.

On to `C#CCN/N=C/Cc1cccc(Cl)c1`, for which the outcome in data set [1] and in data set [2] was inactive.

With `C#CCN(CC#C)/N=C/Cc1ccccc1OC`, the outcome in data set [1] and in data set [2] was inactive.

Turning to `C#CCN/N=C/Cc1ccc(F)cc1`, the outcome in [1] and in [2] was inactive.

`C#CCN(CC#C)/N=C/Cc1ccc(F)cc1`: the result in [1] and in [2] was inactive.

On to `C#CCN(CC#C)/N=C/Cc1cccc(C(F)(F)F)c1`, for which the result in [1] and in [2] was inactive.

`C#CCN/N=C/Cc1ccccc1`: the outcome in data set [1] and in data set [2] was inactive. Besides, the outcome in the data set on Rattus norvegicus [11] was Active. The Activity in the data set on Rattus norvegicus [12] is reported as 216%.

As for `C#CCN(CC#C)/N=C/Cc1cccc(F)c1`, the outcome in data set [1] and in [2] was inactive.

As to `C#CCN(CC#C)/N=C/Cc1cccc(OC)c1`, the outcome in data set [1] and in data set [2] was inactive.

`C#CCN(CC#C)/N=C/Cc1ccc(C)cc1`: the outcome in data set [1] and in data set [2] was inactive.

As to `C#CCN/N=C/Cc1ccccc1Cl`, the outcome in data set [1] and in [2] was inactive.

On to `C#CCN/N=C/Cc1ccccc1C`, for which the outcome in [1] and in data set [2] was inactive.

Turning to `C#CCN/N=C/Cc1ccc(C)cc1`, the outcome in data set [1] and in data set [2] was inactive.

Regarding `C#CCN/N=C/Cc1cccc(C)c1`, the result in [1] and in [2] was inactive.

With `C#CCN/N=C/Cc1ccccc1OC`, the outcome in data set [1] and in data set [2] was inactive.
